Laboratory results: ChEMBL document CHEMBL1938287, “Design and synthesis of inhaled p38 inhibitors for the treatment of chronic obstructive pulmonary disease” (J Med Chem, 2011)
Values after ≈ are worked out from the molar mass of the structure shown.

Experiments:
[1] = Metabolic stability in human liver microsomes; type: ADME, Microsome; details: read-out: Stability
[2] = Metabolic stability in human liver microsomes assessed as phase II glucuronidation in the presence of uridine diphosphate glucuronic acid and absence of NADPH; type: ADME, Microsome; details: read-out: Stability
In short: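 Human liver microsomes incubated with the cofactor UDPGA and without NADPH, to assess phase II glucuronidation.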

[3] = Oral bioavailability in rat at 3 mg/kg; type: ADME, organism-based; details: in vivo
In short: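 Oral pharmacokinetics in rats from a 3 mg/kg dose.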

[4] = Volume of distribution at steady state in rat at 1 mg/kg, iv; type: ADME, organism-based; set-up: dose 1 mg/kg, route intravenous; details: in vivo, read-out: Vdss
[5] = Half life in rat at 1 mg/kg, iv; type: ADME, organism-based; set-up: dose 1 mg/kg, route intravenous; details: in vivo
In short: (§1)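 Intravenous pharmacokinetics in rats from a 1 mg/kg dose; blood sampled.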

[6] = Clearance in rat at 1 mg/kg, iv; type: ADME, organism-based; set-up: dose 1 mg/kg, route intravenous; details: in vivo; in short: as §1
[7] = Intrinsic clearance in rat liver microsomes; type: ADME, Microsome; details: read-out: CLH
[8] = organism: Rattus norvegicus; assay: Unbound clearance in rat; type: ADME, organism-based; details: in vivo
[9] = Solubility in simulated lung fluid; type: physicochemical
[10] = Clearance in dog at 0.5 mg/kg, iv; type: ADME, organism-based, Canis lupus familiaris; set-up: dose 0.5 mg/kg, route intravenous; details: in vivo
In short: (§2)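 Intravenous pharmacokinetics in dogs from a 0.5 mg/kg dose; blood sampled.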

[11] = organism: Canis familiaris; assay: Unbound clearance in dog; type: ADME, organism-based, Canis lupus familiaris; details: in vivo
[12] = tested on: Liver microsomes; assay: Drug metabolism in rat liver microsomes; type: ADME, Microsome
[13] = Volume of distribution at steady state in dog at 0.5 mg/kg, iv; type: ADME, organism-based, Canis lupus familiaris; set-up: dose 0.5 mg/kg, route intravenous; details: in vivo, read-out: Vdss
[14] = Lipophilicity, log D of the compound; type: physicochemical; details: octanol/water
[15] = Oral bioavailability in rat at 0.5 mg/kg; type: ADME, organism-based; details: in vivo
In short: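 Oral pharmacokinetics in rats from a 0.5 mg/kg dose; blood sampled.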

[16] = Dissociation constant, pKa of the compound; type: physicochemical
[17] = tested on: Liver microsomes; assay: Drug metabolism in human liver microsomes; type: ADME, Microsome
[18] = Half life in dog at 0.5 mg/kg, iv; type: ADME, organism-based, Canis lupus familiaris; set-up: dose 0.5 mg/kg, route intravenous; details: in vivo; in short: as §2
[19] = Aqueous solubility of the compound; type: physicochemical
[20] = Drug metabolism in dog liver microsomes; type: ADME, Canis lupus familiaris, Microsome

| SMILES | microsomal CLint [1] | microsomal CLint [2] | further results |
| --- | --- | --- | --- |
| CC(C)c1nnc2ccc(Sc3ccccc3CNC(=O)Nc3cc(C(C)(C)C)nn3-c3ccccc3)cn12 | > 320 µL/min/mg | – | – |
| CSC(C)(C)c1cc(NC(=O)NCc2ccccc2Sc2ccc3nnc(C(C)C)n3c2)n(-c2ccccc2)n1 | > 320 µL/min/mg | 1.7 µL/min/mg | – |
| CC(C)c1nnc2ccc(Sc3ccccc3CNC(=O)Nc3cc(C(C)(C)C)nn3-c3cccc(O)c3)cn12 | 385 µL/min/mg | – | – |
| CC(C)c1nnc2ccc(Sc3ccccc3CNC(=O)Nc3cc(C(C)(C)C)nn3-c3ccc(O)cc3)cn12 | 196 µL/min/mg | – | – |
| CSC(C)(C)c1cc(NC(=O)NCc2ccccc2Sc2ccc3nnc(C(C)C)n3c2)n(-c2cccc(O)c2)n1 | > 440 µL/min/mg | 2 µL/min/mg | bioavailability [3]: < 5%; Vd [4]: 0.9 L/kg; half-life [5]: 60 min; clearance [6]: 77 mL/min/kg; microsomal CLint [7]: 200 µL/min/mg; CL free [8]: > 9600 mL/min/kg |
| CC(C)c1nnc2ccc(Sc3ccccc3CNC(=O)Nc3cc(C(C)(C)C)nn3-c3ccc(O)c(Cl)c3)cn12 | > 287 µL/min/mg | 155 µL/min/mg | – |
| CC(C)c1nnc2ccc(Sc3ccccc3CNC(=O)Nc3cc(C(C)(C)C)nn3-c3ccc(Cl)c(O)c3)cn12 | 303 µL/min/mg | 66 µL/min/mg | – |
| Cc1ccc(-n2nc(C(C)(C)C)cc2NC(=O)NCc2ccccc2Sc2ccc3nnc(-c4ccccc4O)n3c2)cc1 | 279 µL/min/mg | – | – |
| Cc1cccc(-n2nc(C(C)(C)C)cc2NC(=O)NCc2ccccc2Sc2ccc3nnc(-c4cccc(Cl)c4O)n3c2)c1 | 126 µL/min/mg | 41 µL/min/mg | – |
| CSCC(C)(C)c1cc(NC(=O)NCc2ccccc2Sc2ccc3nnc(-c4ccccc4O)n3c2)n(-c2ccccc2)n1 | > 440 µL/min/mg | 27 µL/min/mg | – |
| Cc1ccc(-n2nc(C(C)(C)C)cc2NC(=O)NCc2ccccc2Sc2ccc3nnc(-c4cc(O)ccc4Cl)n3c2)cc1 | > 440 µL/min/mg | 43 µL/min/mg | – |
| Cc1ccc(-n2nc(C(C)(C)C)cc2NC(=O)NCc2ccccc2Sc2ccc3nnc(-c4ccc(O)cc4Cl)n3c2)cc1 | 132 µL/min/mg | – | – |
| CSc1ccccc1-c1nnc2ccc(Sc3ccccc3CNC(=O)Nc3cc(C(C)(C)C)nn3-c3cccc(O)c3)cn12 | 304 µL/min/mg | 11 µL/min/mg | – |
| CC(C)(C)c1cc(NC(=O)NCc2ccccc2Sc2ccc3nnc(-c4ccccc4O)n3c2)n(-c2cccc(OCCO)c2)n1 | > 287 µL/min/mg | 8 µL/min/mg | solubility [9]: 1 µg/mL (≈ 1.54 µM) |
| CC(C)(C)c1cc(NC(=O)NCc2ccccc2Sc2ccc3nnc(-c4ccccc4OCCO)n3c2)n(-c2cccc(O)c2)n1 | > 320 µL/min/mg | – | – |
| CC(C)(C)c1cc(NC(=O)NCc2ccccc2Sc2ccc3nnc(-c4cc(O)ccc4Cl)n3c2)n(-c2cccc(OCCO)c2)n1 | > 285 µL/min/mg | 53 µL/min/mg | – |
| CSCC(C)(C)c1cc(NC(=O)NCc2ccccc2Sc2ccc3nnc(-c4cc(O)ccc4Cl)n3c2)n(-c2cccc(OCCO)c2)n1 | > 216 µL/min/mg | 47 µL/min/mg | – |
| CC(C)(C)c1cc(NC(=O)NCc2ccccc2Sc2ccc3nnc(-c4ccccc4OCCO)n3c2)n(-c2ccc(O)c(Cl)c2)n1 | 202 µL/min/mg | 130 µL/min/mg | – |
| CC(C)(C)c1cc(NC(=O)NCc2ccccc2Sc2ccc3nnc(-c4ccccc4OCCO)n3c2)n(-c2ccc(Cl)c(O)c2)n1 | 232 µL/min/mg | 70 µL/min/mg | – |
| CSCC(C)(C)c1cc(NC(=O)NCc2ccccc2Sc2ccc3nnc(-c4ccccc4OCCO)n3c2)n(-c2ccc(O)c(Cl)c2)n1 | > 440 µL/min/mg | 310 µL/min/mg | – |
| CC(C)(C)c1cc(NC(=O)NCc2ccccc2Sc2ccc3nnc(-c4ccccc4OCCO)n3c2)n(-c2ccc(O)c(F)c2)n1 | > 440 µL/min/mg | – | – |
| CC(C)(C)c1cc(NC(=O)NCc2ccccc2Sc2ccc3nnc(-c4ccccc4SCCO)n3c2)n(-c2cccc(O)c2)n1 | > 440 µL/min/mg | 4 µL/min/mg | – |
| CSCC(C)(C)c1cc(NC(=O)NCc2ccccc2Sc2ccc3nnc(-c4ccccc4SCCO)n3c2)n(-c2ccc(O)c(Cl)c2)n1 | – | 264 µL/min/mg | – |
| C[C@@H]1C[C@H]2[C@@H]3C[C@H](F)C4=CC(=O)C=C[C@]4(C)[C@@]3(F)[C@@H](O)C[C@]2(C)[C@@]1(O)C(=O)SCF [FLUTICASONE] | – | – | solubility [9]: 0.5 µg/mL (≈ 1.12 µM) |
| CC(C)(C)c1cc(NC(=O)NCc2ccccc2Sc2ccc3nnc(-c4ccccc4SCCO)n3c2)n(-c2ccc(O)c(Cl)c2)n1 [PF-03715455] | > 347 µL/min/mg | 205 µL/min/mg | clearance [10]: 13.1 mL/min/kg; CL free [11]: 15000 mL/min/kg; Drug metabolism [12]: Active; Vd [13]: 0.06 L/kg; logD [14]: > 4.1; bioavailability [15]: < 5%; Vd [4]: 0.19 L/kg; half-life [5]: 60 min; pKa [16]: 7.45; clearance [6]: 33.8 mL/min/kg; Drug metabolism [17]: Active; half-life [18]: 30 min; solubility [19]: < 100 µg/mL; CL free [8]: 33000 mL/min/kg; Drug metabolism [20]: Active |
